# Data: ChEMBL document CHEMBL4602731, “A γ-Lactam Siderophore Antibiotic Effective against Multidrug-Resistant Gram-Negative Bacilli” (J Med Chem, 2020)
# Assays:
# [1] = Inhibition of Acinetobacter baumanni PBP3 assessed as reduction in fluorescence intensity of bocillin labeled protein by SDS-PAGE analysis; set-up: species or system Acinetobacter baumannii
# Pseudomonas aeruginosa [2] = experiment: Antimicrobial activity against Pseudomonas aeruginosa clinical isolates by standard broth microdilution method; assay type: functional
# Klebsiella pneumoniae = experiment: Antimicrobial activity against Klebsiella pneumoniae clinical isolates by standard broth microdilution method; assay type: functional
# Escherichia coli = experiment: Antimicrobial activity against Escherichia coli clinical isolates by standard broth microdilution method; assay type: functional
# Pseudomonas aeruginosa [3] = experiment: Antimicrobial activity against Pseudomonas aeruginosa PAO1 in presence of 0.1 ug/ml iron by standard broth microdilution method; assay type: functional
# How it was run: (§1)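 CLSI broth microdilution in iron-depleted cation-adjusted Mueller–Hinton broth, made by cation-exchange resin treatment, with an inoculum of 6 × 10^4 CFU/mL. For the iron series, soluble iron is added to the depleted medium. Total iron in the tested media is expected to be 0.02, 0.12, 1.02 and 10.02 μg/mL.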
# Pseudomonas aeruginosa [4] = experiment: Antimicrobial activity against Pseudomonas aeruginosa PAO1 in presence of 1 ug/ml iron by standard broth microdilution method; assay type: functional
# How it was run: (§2)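 MICs by CLSI broth microdilution, inoculum 6 × 10^4 CFU/mL, in cation-adjusted Mueller–Hinton broth iron-depleted with cation-exchange resin (reported to leave 0.02 μg/mL iron). Soluble iron added back; total media iron expected 0.02, 0.12, 1.02 and 10.02 μg/mL.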
# Pseudomonas aeruginosa [5] = experiment: Antimicrobial activity against Pseudomonas aeruginosa PAO1 in presence of 10 ug/ml iron by standard broth microdilution method; assay type: functional; how it was run: as §2
# [6] = Solubility in pH 7.5 phosphate buffer by nephelometry; assay type: physicochemical
# How it was run: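 Solubility in pH 7.5 phosphate buffer, measured by nephelometry.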
# [7] = Stability in pH 7.5 phosphate buffer assessed as compound hydrolysis after 2 weeks at room temperature; assay type: physicochemical; details: read-out: Drug degradation
# [8] = Half life human liver microsomes; assay type: ADME, Microsome
# [9] = Half life CD1 mouse liver microsomes; assay type: ADME, Microsome
# Cytochrome P450 = experiment: Inhibition of CYP450 (unknown origin) at 30 uM; assay type: ADME, protein assay; details: human
# [10] = Plasma concentration CD1 mouse at 50 mg/kg, iv after 2 hrs by HPLC-MS/MS analysis; assay type: ADME, organism-based
# How it was run: (§3)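 CD-1 mice, single IV dose of 50 mg/kg, parallel sampling in groups of 24 animals. Blood is taken by cardiac puncture under isoflurane into lithium heparin or K2EDTA tubes and spun at 2500 × g for 15 min at 4 °C. Plasma is precipitated with acetonitrile and run on HPLC-MS/MS against a spiked-plasma calibration curve with internal standard. Parameters come from noncompartmental analysis.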
# Hepatocyte = experiment: Toxicity in human primary hepatocytes at 100 uM incubated for 72 hrs; assay type: cell-based
# How it was run: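 Primary human hepatocytes exposed to compound at a maximum of 100 μM for 72 h.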
# [11] = biological target: Prostaglandin G/H synthase 1 (Homo sapiens) (UniProt P23219); experiment: Inhibition of COX1 (unknown origin) at 30 uM relative to control
# Sequence of Prostaglandin G/H synthase 1 (Homo sapiens) (P23219 whole entry): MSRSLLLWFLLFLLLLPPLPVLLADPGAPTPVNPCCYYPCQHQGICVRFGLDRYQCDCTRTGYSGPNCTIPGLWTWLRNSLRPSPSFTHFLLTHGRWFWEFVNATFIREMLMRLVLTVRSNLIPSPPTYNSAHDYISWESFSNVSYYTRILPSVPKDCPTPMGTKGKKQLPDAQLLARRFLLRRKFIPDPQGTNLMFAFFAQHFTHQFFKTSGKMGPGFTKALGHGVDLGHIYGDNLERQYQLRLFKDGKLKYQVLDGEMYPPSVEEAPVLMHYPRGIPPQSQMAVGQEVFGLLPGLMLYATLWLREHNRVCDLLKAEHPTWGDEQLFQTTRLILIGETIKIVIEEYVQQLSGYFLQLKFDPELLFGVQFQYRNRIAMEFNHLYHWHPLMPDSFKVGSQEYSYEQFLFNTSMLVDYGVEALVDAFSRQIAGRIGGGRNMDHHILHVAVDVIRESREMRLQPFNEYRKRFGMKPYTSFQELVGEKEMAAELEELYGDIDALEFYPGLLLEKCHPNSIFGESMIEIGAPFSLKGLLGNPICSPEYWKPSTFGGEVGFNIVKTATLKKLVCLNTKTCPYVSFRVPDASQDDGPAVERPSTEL
# How it was run: (§4)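 Safety panel of 44 enzymes, receptors and channels, with compound tested at 30 μM. Percent inhibition is measured.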
# [12] = biological target: cGMP-inhibited 3',5'-cyclic phosphodiesterase 3A (Homo sapiens) (UniProt Q14432); experiment: Inhibition of PDE3A (unknown origin) at 30 uM relative to control; how it was run: as §4
# Sequence of cGMP-inhibited 3',5'-cyclic phosphodiesterase 3A (Homo sapiens) (Q14432 whole entry): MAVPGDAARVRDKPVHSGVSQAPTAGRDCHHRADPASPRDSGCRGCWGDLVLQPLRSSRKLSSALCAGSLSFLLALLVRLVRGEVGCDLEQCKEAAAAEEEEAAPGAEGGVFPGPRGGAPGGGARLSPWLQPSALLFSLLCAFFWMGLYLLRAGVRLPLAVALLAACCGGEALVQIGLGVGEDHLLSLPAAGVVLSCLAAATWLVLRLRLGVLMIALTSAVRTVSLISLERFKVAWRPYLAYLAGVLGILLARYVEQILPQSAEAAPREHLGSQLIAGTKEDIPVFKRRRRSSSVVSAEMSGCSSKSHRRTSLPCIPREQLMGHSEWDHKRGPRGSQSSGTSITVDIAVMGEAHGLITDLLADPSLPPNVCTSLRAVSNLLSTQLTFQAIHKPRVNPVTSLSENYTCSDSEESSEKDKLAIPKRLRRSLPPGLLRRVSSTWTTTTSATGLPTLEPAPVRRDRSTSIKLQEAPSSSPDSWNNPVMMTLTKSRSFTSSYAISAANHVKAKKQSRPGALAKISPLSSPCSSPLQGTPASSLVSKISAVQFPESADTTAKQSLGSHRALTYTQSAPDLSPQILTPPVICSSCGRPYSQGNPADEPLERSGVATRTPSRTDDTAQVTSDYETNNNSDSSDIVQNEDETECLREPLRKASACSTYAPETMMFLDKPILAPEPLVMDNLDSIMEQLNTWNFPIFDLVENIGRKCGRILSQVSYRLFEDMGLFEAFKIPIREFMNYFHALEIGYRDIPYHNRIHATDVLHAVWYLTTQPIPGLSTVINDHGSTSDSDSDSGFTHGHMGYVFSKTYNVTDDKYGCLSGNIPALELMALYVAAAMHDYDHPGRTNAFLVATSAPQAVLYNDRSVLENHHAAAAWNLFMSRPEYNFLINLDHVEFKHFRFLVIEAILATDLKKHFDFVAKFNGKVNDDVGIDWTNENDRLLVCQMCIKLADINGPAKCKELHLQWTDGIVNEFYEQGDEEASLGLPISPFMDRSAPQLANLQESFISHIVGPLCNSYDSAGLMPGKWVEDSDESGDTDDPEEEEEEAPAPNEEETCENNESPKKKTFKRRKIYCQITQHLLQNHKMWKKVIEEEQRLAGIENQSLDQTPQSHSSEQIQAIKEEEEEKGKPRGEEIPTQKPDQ
# [13] = biological target: Voltage-gated inwardly rectifying potassium channel KCNH2 (Homo sapiens, UniProt Q12809); experiment: Binding affinity to human ERG at 30 uM
# Sequence of Voltage-gated inwardly rectifying potassium channel KCNH2 (Q12809 whole entry): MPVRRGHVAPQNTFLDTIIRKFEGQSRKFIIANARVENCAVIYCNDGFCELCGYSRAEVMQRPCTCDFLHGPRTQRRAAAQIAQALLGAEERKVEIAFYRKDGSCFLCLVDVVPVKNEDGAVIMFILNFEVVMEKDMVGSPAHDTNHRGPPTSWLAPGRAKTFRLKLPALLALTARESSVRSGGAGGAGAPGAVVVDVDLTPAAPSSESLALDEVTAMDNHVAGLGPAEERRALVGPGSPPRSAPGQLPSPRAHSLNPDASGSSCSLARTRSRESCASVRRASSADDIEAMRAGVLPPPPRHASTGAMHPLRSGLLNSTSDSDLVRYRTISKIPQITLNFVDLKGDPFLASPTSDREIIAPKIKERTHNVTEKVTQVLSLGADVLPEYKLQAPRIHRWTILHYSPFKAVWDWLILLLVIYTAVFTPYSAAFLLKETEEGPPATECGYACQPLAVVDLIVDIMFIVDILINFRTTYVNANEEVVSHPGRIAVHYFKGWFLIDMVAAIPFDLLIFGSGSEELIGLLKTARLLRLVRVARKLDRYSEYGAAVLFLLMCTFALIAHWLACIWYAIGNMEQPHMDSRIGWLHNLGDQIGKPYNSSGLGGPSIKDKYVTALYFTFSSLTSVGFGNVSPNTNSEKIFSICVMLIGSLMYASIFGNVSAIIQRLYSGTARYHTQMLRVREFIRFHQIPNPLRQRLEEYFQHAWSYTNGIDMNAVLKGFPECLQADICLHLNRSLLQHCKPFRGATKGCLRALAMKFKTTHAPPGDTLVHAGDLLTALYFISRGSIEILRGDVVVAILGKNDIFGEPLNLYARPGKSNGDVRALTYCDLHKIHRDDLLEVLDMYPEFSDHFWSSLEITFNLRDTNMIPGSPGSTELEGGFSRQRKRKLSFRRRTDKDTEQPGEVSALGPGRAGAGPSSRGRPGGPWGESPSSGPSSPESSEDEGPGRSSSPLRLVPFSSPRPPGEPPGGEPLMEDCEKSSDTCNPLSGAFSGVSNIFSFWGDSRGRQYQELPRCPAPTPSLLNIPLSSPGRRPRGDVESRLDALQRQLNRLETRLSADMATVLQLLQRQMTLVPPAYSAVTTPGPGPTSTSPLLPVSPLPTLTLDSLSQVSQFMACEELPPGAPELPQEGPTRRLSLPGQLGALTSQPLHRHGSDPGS
# [14] = biological target: Penicillin-binding protein 3 (Pseudomonas aeruginosa, UniProt Q51504); experiment: Inhibition of Pseudomonas aeruginosa PBP3 assessed as reduction in fluorescence intensity of bocillin labeled protein pre-incubated for 20 mins before bocillin addition by SDS-PAGE analysis
# Sequence of Penicillin-binding protein 3 (Q51504 whole entry): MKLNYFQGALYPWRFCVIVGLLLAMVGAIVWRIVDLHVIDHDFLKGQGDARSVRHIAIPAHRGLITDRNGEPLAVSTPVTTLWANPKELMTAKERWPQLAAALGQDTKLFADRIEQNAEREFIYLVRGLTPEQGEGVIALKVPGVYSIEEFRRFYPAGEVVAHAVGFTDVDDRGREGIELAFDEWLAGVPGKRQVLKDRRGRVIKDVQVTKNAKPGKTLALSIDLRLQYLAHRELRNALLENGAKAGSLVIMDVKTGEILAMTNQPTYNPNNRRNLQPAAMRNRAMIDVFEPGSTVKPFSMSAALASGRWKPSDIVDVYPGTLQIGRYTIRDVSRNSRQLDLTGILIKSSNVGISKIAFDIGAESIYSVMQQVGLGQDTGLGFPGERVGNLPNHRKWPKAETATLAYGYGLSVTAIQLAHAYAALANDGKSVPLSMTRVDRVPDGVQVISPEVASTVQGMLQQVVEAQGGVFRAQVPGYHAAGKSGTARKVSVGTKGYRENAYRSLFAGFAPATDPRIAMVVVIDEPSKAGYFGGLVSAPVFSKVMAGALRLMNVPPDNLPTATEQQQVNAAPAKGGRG
# [15] = biological target: Penicillin-binding protein 3 (Pseudomonas aeruginosa) (UniProt Q51504); experiment: Stabilization of Pseudomonas aeruginosa PBP3 assessed as melting temperature at 1 mM by DSF thermal shift assay (reference value: 44.1 +/- 0.14 degC)
# Sequence of Penicillin-binding protein 3 (Pseudomonas aeruginosa) (Q51504 as listed by the source): as the sequence (Q51504 whole entry) above
# How it was run: (§5)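 Ligand at […], ceftazidime at 0.2 mM as positive control; no-ligand control with 1% DMSO. Derivative of fluorescence change plotted against temperature.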
# [16] = biological target: Penicillin-binding protein 3 (Pseudomonas aeruginosa) (UniProt Q51504); experiment: Stabilization of Pseudomonas aeruginosa PBP3 assessed as increase in melting temperature at 1 mM by DSF thermal shift assay
# [17] = Half life in CD1 mouse at 50 mg/kg, iv after 2 hrs by HPLC-MS/MS analysis; assay type: ADME, organism-based; details: in vivo; how it was run: as §3
# [18] = Initial drug concentration in CD1 mouse at 50 mg/kg, iv after 2 hrs by HPLC-MS/MS analysis; assay type: ADME, organism-based; details: in vivo; how it was run: as §3
# [19] = AUClast in CD1 mouse at 50 mg/kg, iv after 2 hrs by HPLC-MS/MS analysis; assay type: ADME, organism-based; set-up: time < 2 hr, dose 50 mg/kg, route intravenous; details: in vivo; how it was run: as §3
# [20] = AUC (infinity) in CD1 mouse at 50 mg/kg, iv after 2 hrs by HPLC-MS/MS analysis; assay type: ADME, organism-based; set-up: dose 50 mg/kg, route intravenous, time infinity; details: in vivo; how it was run: as §3
# [21] = AUC (extrapolated) in CD1 mouse at 50 mg/kg, iv after 2 hrs by HPLC-MS/MS analysis; assay type: ADME, organism-based; details: in vivo; how it was run: as §3
# [22] = Volume of distribution at steady state in CD1 mouse at 50 mg/kg, iv after 2 hrs by HPLC-MS/MS analysis; assay type: ADME, organism-based; details: in vivo; how it was run: as §3
# [23] = Substrate activity at NDM-1 (unknown origin) assessed as Kcat for compound hydrolysis by diode array spectrophotometry; assay type: ADME; details: bacteria
# How it was run: (§6)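 The compound is the substrate, in molar excess for pseudo-first-order conditions. Hydrolysis is followed spectrophotometrically at Δε336 = −5500 M−1 cm−1 in a 1 cm quartz cuvette.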
# [24] = Substrate activity at NDM-1 (unknown origin) assessed as Kcat/Km ratio for compound hydrolysis by diode array spectrophotometry; assay type: ADME; details: bacteria; how it was run: as §6
# [25] = Substrate activity at VIM-2 (unknown origin) assessed as Kcat for compound hydrolysis by diode array spectrophotometry; assay type: ADME; details: bacteria
# [26] = Substrate activity at VIM-2 (unknown origin) assessed as Kcat/Km ratio for compound hydrolysis by diode array spectrophotometry; assay type: ADME; details: bacteria
# [27] = Substrate activity at IMP-1 (unknown origin) assessed as Kcat for compound hydrolysis by diode array spectrophotometry; assay type: ADME; details: bacteria
# [28] = Substrate activity at IMP-1 (unknown origin) assessed as Kcat/Km ratio for compound hydrolysis by diode array spectrophotometry; assay type: ADME; details: bacteria
# [29] = Substrate activity at KPC-2 (unknown origin) assessed as compound hydrolysis at 100 uM by diode array spectrophotometry; assay type: ADME; details: bacteria
# [30] = Substrate activity at OXA-23 (unknown origin) assessed as compound hydrolysis at 100 uM by diode array spectrophotometry; assay type: ADME; details: bacteria
# [31] = Substrate activity at OXA-24 (unknown origin) assessed as compound hydrolysis at 100 uM by diode array spectrophotometry; assay type: ADME; details: bacteria
# [32] = Substrate activity at PER-2 (unknown origin) assessed as compound hydrolysis at 100 uM by diode array spectrophotometry; assay type: ADME; details: bacteria
# Pseudomonas aeruginosa [33] = experiment: Antimicrobial activity against Pseudomonas aeruginosa clinical isolate in absence of iron by standard broth microdilution method
# Pseudomonas aeruginosa [34] = experiment: Antimicrobial activity against Pseudomonas aeruginosa clinical isolate in presence of 1 ug/ml iron by standard broth microdilution method
# Pseudomonas aeruginosa [35] = experiment: Antimicrobial activity against Pseudomonas aeruginosa clinical isolate in presence of 10 ug/ml iron by standard broth microdilution method
# [36] = biological target: Penicillin-binding protein 3 (Pseudomonas aeruginosa) (UniProt Q51504); experiment: Stabilization of Pseudomonas aeruginosa PBP3 assessed as melting temperature at 0.2 mM by DSF thermal shift assay (reference value: 44.1 +/- 0.14 degC); how it was run: as §5
# Pseudomonas aeruginosa [37] = experiment: Antimicrobial activity against Pseudomonas aeruginosa clinical isolate in presence of 0.1 ug/ml iron by standard broth microdilution method
# Pseudomonas aeruginosa [38] = experiment: Antimicrobial activity against Pseudomonas aeruginosa PAO1 in absence of iron by standard broth microdilution method; assay type: functional; how it was run: as §1
# [39] = Stability in pH 7.5 phosphate buffer assessed as compound hydrolysis measured 24 hrs after reconstitution; assay type: physicochemical; details: read-out: Drug degradation
compound,measurement,setting,value
C[C@@H](O)[C@H]1C(=O)N2C(C(=O)O)=C(S[C@@H]3CN[C@H](CNS(N)(=O)=O)C3)[C@H](C)[C@H]12 [DORIPENEM],IC50,[1],2300 nM
NC(=O)[C@@H]1CC[C@@H]2CN1C(=O)N2OS(=O)(=O)O [AVIBACTAM],MIC50,Pseudomonas aeruginosa [2],4 µg/mL
same,MIC90,Pseudomonas aeruginosa [2],> 32 µg/mL
same,MIC50,Klebsiella pneumoniae,0.5 µg/mL
same,MIC90,Klebsiella pneumoniae,2 µg/mL
CC(C)(O/N=C(\C(=O)N[C@H]1CN2CC(C(=O)NCCN3C(=O)c4cc(O)c(O)cc4C3=O)=C(C(=O)O)N2C1=O)c1csc(N)n1)C(=O)O,MIC50,Pseudomonas aeruginosa [2],1 µg/mL
same,MIC90,Pseudomonas aeruginosa [2],8 µg/mL
same,MIC50,Klebsiella pneumoniae,1 µg/mL
same,MIC50,Escherichia coli,1 µg/mL
same,MIC,Pseudomonas aeruginosa [3],2 µg/mL
same,MIC,Pseudomonas aeruginosa [4],16 µg/mL
same,MIC,Pseudomonas aeruginosa [5],> 16 µg/mL
same,solubility kinetic,[6],> 100 µM
same,degraded at 336 h,[7],4%
same,t1/2,[8],> 1 h
same,t1/2,[9],> 1 h
same,inhibition (INH),Cytochrome P450,Not Active
same,concentration at 2 h,[10],1400 ng/mL
same,Activity,Hepatocyte,Non-Toxic
same,inhibition,[11],63%
same,inhibition,[12],66%
same,Activity,[13],Not Active
same,IC50,[14],2500 nM
same,Tm,[15],51 °C
same,ΔTm,[16],7 °C
same,t1/2,[17],11 h
same,C0,[18],200844 ng/mL
same,AUClast,[19],55866 ng·h/mL
same,AUC,[20],57791 ng·h/mL
same,%AUCextra,[21],3%
same,Vdss,[22],2 L/kg
same,Kcat,[23],7 s⁻¹
same,Kcat/Km,[24],20000 M⁻¹ s⁻¹
same,Kcat,[25],20 s⁻¹
same,Kcat/Km,[26],20000 M⁻¹ s⁻¹
same,Kcat,[27],5 s⁻¹
same,Kcat/Km,[28],70000 M⁻¹ s⁻¹
same,Activity,[29],Not Active
same,Activity,[30],Not Active
same,Activity,[31],Not Active
same,Activity,[32],Not Active
same,MIC,Pseudomonas aeruginosa [33],0.5 µg/mL
same,MIC,Pseudomonas aeruginosa [34],> 16 µg/mL
same,MIC,Pseudomonas aeruginosa [35],> 16 µg/mL
C[C@@H](O)[C@H]1C(=O)N2C(C(=O)O)=C(SCCN=CN)C[C@H]12 [IMIPENEM ANHYDROUS],Kcat,[25],57 s⁻¹
same,Kcat/Km,[26],6.7e+06 M⁻¹ s⁻¹
same,Kcat,[27],36 s⁻¹
same,Kcat/Km,[28],3.2e+06 M⁻¹ s⁻¹
CC(C)(O/N=C(\C(=O)N[C@@H]1C(=O)N2C(C(=O)[O-])=C(C[n+]3ccccc3)CS[C@H]12)c1csc(N)n1)C(=O)O [CEFTAZIDIME],MIC50,Pseudomonas aeruginosa [2],4 µg/mL
same,MIC90,Pseudomonas aeruginosa [2],> 16 µg/mL
same,MIC50,Klebsiella pneumoniae,> 64 µg/mL
same,MIC90,Klebsiella pneumoniae,> 64 µg/mL
same,MIC50,Escherichia coli,2 µg/mL
same,MIC90,Escherichia coli,> 16 µg/mL
same,Tm,[36],56.5 °C
same,MIC,Pseudomonas aeruginosa [33],1 µg/mL
same,MIC,Pseudomonas aeruginosa [34],1 µg/mL
same,MIC,Pseudomonas aeruginosa [35],1 µg/mL
same,MIC,Pseudomonas aeruginosa [37],1 µg/mL
CC(C)(O/N=C(\C(=O)N[C@@H]1C(=O)N2C(C(=O)[O-])=C(C[N+]3(CCNC(=O)c4ccc(O)c(O)c4Cl)CCCC3)CS[C@H]12)c1csc(N)n1)C(=O)O [CEFIDEROCOL],MIC,Pseudomonas aeruginosa [38],0.06 µg/mL
same,MIC,Pseudomonas aeruginosa [4],0.5 µg/mL
same,MIC,Pseudomonas aeruginosa [5],2 µg/mL
same,MIC,Pseudomonas aeruginosa [33],0.13 µg/mL
same,MIC,Pseudomonas aeruginosa [34],0.25 µg/mL
same,MIC,Pseudomonas aeruginosa [35],1 µg/mL
same,MIC,Pseudomonas aeruginosa [37],0.13 µg/mL
C[C@@H](O)[C@H]1C(=O)N2C(C(=O)O)=C(S[C@@H]3CN[C@H](C(=O)N(C)C)C3)[C@H](C)[C@H]12 [MEROPENEM],MIC50,Pseudomonas aeruginosa [2],2 µg/mL
same,MIC90,Pseudomonas aeruginosa [2],> 8 µg/mL
same,MIC50,Klebsiella pneumoniae,16 µg/mL
same,MIC90,Klebsiella pneumoniae,> 64 µg/mL
same,MIC50,Escherichia coli,≤ 1 µg/mL
same,MIC90,Escherichia coli,8 µg/mL
same,degraded at 24 h,[39],> 30%
